p97 inhibitor: blocks human p97 ATPase activity. P55072. recombinant p97 ATPase, Kinase-Glo ATP luminescence, 3 h. inhibition, % at 8 µM. 0.42% of 220,000 active. AID 1481; in the data active means inhibition above about 15%;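 further: 0% = DMSO vehicle and 100% = wells lacking enzyme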
Wee1 degr inh: inhibitors of human Wee1 degradation; P30291; HeLa Luc-Wee1K328M stability, luciferase luminescence; 100% = proteasome inhibitor MG132 effect; reporter increase, % at 5 µM; 1.2% of 220,000 active;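 active means activation above the mean of all tested compounds plus 3 SD, set per screening run, cut at about 8.8% in these data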;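 further: cells exposed to compound for 20 h before luminescence read; 0% = DMSO alone and 100% = MG132 at 30 µM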
Arbovirus anti: antivirals against arbovirus infection; arbovirus infection cell-based antiviral screen; inhibition, % at 10 µM; 0.37% of 200,000 active; in the data active means inhibition above about 30%
Redox H2O2 prof: compounds producing H2O2 with reducing agent – biochemical, NIH compound library profiling, artefact control for MLSCN library redox annotation, primary screen; DTT-dependent redox cycling H2O2, phenol red/HRP absorbance; 100% = 100 µM peroxide control, 0% = buffer; AID 878; 0.03% of 200,000 active; activation, % at 10 µM;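 active means activation of at least 50% relative to the plate's high and low controls in the primary single-dose screen; inactive means activation below 50%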;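 further: compound incubated with DTT at 0.8 mM final as the reducing agent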
PKD1 kinase inh: PKD1 (human) kinase inhibition; inhibition, % (concentration not given with the values); 0.056% of 200,000 active; PKD1 kinase fluorescence polarization assay; in the data active means inhibition above about 50%
RBBP9 inh: human RBBP9 hydrolase inhibition; O75884; recombinant RBBP9, FP-Rh probe fluorescence polarization; inhibition, % at 7.94 µM; 0.2% of 220,000 active; AID 1515;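 active means inhibition above the campaign mean of all tested compounds plus 3 SD, cut at about 14% in these data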;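 further: plate controls were DMSO wells with RBBP9 for no effect and wells lacking RBBP9 protein for full effect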
Target sequence (O75884 whole entry, looked up): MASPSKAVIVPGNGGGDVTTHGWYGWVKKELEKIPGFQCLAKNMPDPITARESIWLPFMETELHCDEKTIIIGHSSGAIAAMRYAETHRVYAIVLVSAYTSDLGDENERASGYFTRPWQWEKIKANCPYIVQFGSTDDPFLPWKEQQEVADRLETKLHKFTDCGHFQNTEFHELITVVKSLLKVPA
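Test system: recombinant human RBBP9. Quantity: 2.5 µM RBBP9 dispensing solution, before mixing. Detection: FP readout at 525/598 nm. Reagent: Serine-hydrolase probe FP-Rh, 375 nM pre-mixing. Measure: % inhibition. Control set: DMSO-treated enzyme wells and wells lacking RBBP9. Buffer or medium: Tris-NaCl-Pluronic buffer, pH 8.0. Times: preincubation 30 min plus labeling 45 min at 25 °C.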
Wee1 stab conf: confirmation of human Wee1 degradation inhibitors. activation, % at 5 µM. 4% of 1,100 active. HeLa Luc-Wee1K328M degradation, luminescence; vehicle 0%, proteasome-blocked wells 100%. shares compounds with Wee1 degr inh; in the data active means activation above about 8.9%
The depositor's hits bear a star; x = not tested or not shown. Most compounds without a hit are left out; they make up all but 2.2% or so of the library.

SMILES	p97 inhibitor	Wee1 degr inh	Arbovirus anti	Redox H2O2 prof	PKD1 kinase inh	RBBP9 inh	Wee1 stab conf
COc1ccc(-c2nc3cc([N+](=O)[O-])ccc3o2)cc1	-1	14*	-2	2	-3	-6	1
COC(=O)C(CC(=O)O)NCc1ccco1 (stereo unspecified)	8	-1	x	x	x	0	x
c1cnc(N2CCN(c3nc4ccccc4n4cnnc34)CC2)nc1	0	-2	-16	-4	-3	-5	x
O=C(COC(=O)c1c(Cl)ccc(Cl)c1Cl)NC(=O)NCc1ccccc1	-1	-1	3	1	4	-9	x
O=C(O)CNC(=O)CC1S/C(=N/N=C2/NC(=O)CS2)NC1=O (stereo unspecified)	-3	13*	9	-1	1	-11	-1
Cc1ccc(NC(=O)NCc2c(C)nn(C)c2C)cc1Cl	1	18*	-11	-1	-5	-8	4
CC(/C=C/C=C/c1ccccc1)=N/NC(=O)c1ccc2c(c1)OCCO2	1	11*	x	x	x	0	3
CN(C(=O)c1ccccc1)c1nc2ccccc2s1	-2	13*	0	2	10	-11	-2
Cn1c(SC/C=C/c2ccccc2)nnc1-c1ccco1	4	12*	-3	3	-4	-3	0
O=C(/C=C/c1ccco1)Nc1ccccc1C(=O)O	0	3	26	-1	9	-8	x
CC1CCCCN1CC(=O)NC(=O)NCc1ccccc1 (stereo unspecified)	5	18*	9	0	-9	2	5
C/C(=C\C(=O)c1ccccc1)Nc1ccc(O)cc1	9	1	-28	0	-2	12	x
CCc1c(O)nc(SCC(=O)Nc2nc3ccccc3s2)n(C2CCCCC2)c1=O	4	-2	x	x	x	1	x
COc1ccc(NC(=O)CN(C)C(=O)c2oc3ccccc3c2C)cc1	3	-1	15	0	2	-3	x
O=[N+]([O-])c1ccc(/C=C/c2ccncc2)cc1	4	18*	x	x	x	-3	-1
CCSc1nnc(NC(=O)CSC2=NN3CCCC(=O)N=C3S2)s1	1	17*	8	-1	-5	-5	2
Cc1ccnc(N2C3CCC2CC(O)(c2ccccc2)C3)n1 (stereo unspecified)	-2	12*	3	0	-3	-11	0
CC(=O)c1sc(C(C)(C)C)cc1NC(=O)CCC(=O)O	2	-1	x	x	x	-8	x
NC(=O)c1cc(N)ccc1N1CCCC1	8	1	0	0	14	6	x
O=C(N=C1SCC(=O)N1c1ccccc1Cl)c1ccco1	5	14*	-1	3	-1	-17	5
CCN(CC)c1ccc(NC(=O)c2cnccn2)cc1S(=O)(=O)Nc1ccc(OC)cc1	1	12*	-18	0	4	-7	3
CCn1cc(C(=O)OCC(=O)N2C(C)CCCC2C)c(=O)c2ccc(C)nc21 (stereo unspecified)	-3	11*	-1	-2	-1	-10	0
CC(C)c1ccc(/C=N/NC(=O)c2cccc(Cl)c2)cc1	-1	14*	-13	0	-5	-6	6
N#Cc1nccnc1S(=O)(=O)c1cccs1	5	-1	x	x	x	-1	x
CCOC(=O)C1CCCCN1Cc1ccccc1C(F)(F)F (stereo unspecified)	6	-1	3	0	4	3	x
SMILES	p97 inhibitor	Wee1 degr inh	Arbovirus anti	Redox H2O2 prof	PKD1 kinase inh	RBBP9 inh	Wee1 stab conf
CC(NC(=O)Cn1cccc1C(=O)c1ccccc1)c1ccc2c(c1)OCCO2 (stereo unspecified)	1	-3	-7	1	-2	1	x
S=C(NCc1ccc2c(c1)OCO2)NCc1ccc2c(c1)OCO2	-1	12*	-2	0	-1	-5	0
Cc1c(Cl)cccc1S(=O)(=O)Nc1ccnn1C	3	2	x	x	x	-8	x
C/C(CC1CC(COCCC(C)C)OC1=O)=N\NC(N)=S (stereo unspecified)	4	1	-2	2	1	0	x
COc1cccc(N(CC(=O)N/N=C(\C)c2cccs2)S(C)(=O)=O)c1	6	38*	-11	0	-13	-8	4
Cc1ccc(NC(=O)CN(C)Cc2nc3ccccc3c(=O)[nH]2)c(Br)c1	-9	11*	3	0	4	-11	4
COC(=O)c1ccccc1N=Nc1c(N)[nH][nH]c1=O	-2	18*	x	x	x	-6	1
Clc1ccccc1C(c1ccccc1)(c1ccccc1)n1ccnc1	1	-4	-30	0	0	-3	x
O=C(/C=C/c1ccc(Cl)c([N+](=O)[O-])c1)Nc1cccnc1	2	1	5	3	-5	-13	x
CN(Cc1nc(-c2cnccn2)no1)CC(O)c1ccccc1 (stereo unspecified)	4	12*	5	-1	6	12	3
CN(CCN(C)C(C)(C)C)C(=O)C(c1ccccc1)c1ccccc1	-5	0	x	x	x	-5	x
Cc1cccc(-c2nc(CSc3nc4c(c(=O)[nH]3)CCC4)c(C)o2)c1	0	11*	-26	1	-11	-6	-1
CC(=O)c1cccc(NC(=O)C2CC(c3ccc(F)cc3)=NO2)c1 (stereo unspecified)	0	26*	5	1	2	-6	-3
O=c1cc(/C=C/c2ccccc2)oc2ccccc12	-2	12*	6	-1	-7	-6	5
CCOC(=O)c1cn[nH]c1NC(=S)Nc1ccc(OC)cc1	4	12*	x	x	x	10	-6
Cc1cc(/C=C2/NC(=O)NC2=O)c(C)n1-c1ccc(N2CCOCC2)cc1	1	-1	4	0	-8	1	x
N#Cc1c(C(F)(F)F)cc(C2CC2)[nH]c1=O	2	15*	10	0	2	5	1
N=C1S/C(=C\c2cccc3ccccc23)C(=O)N1c1ccc(F)cc1	2	-1	-12	0	2	-10	x
Cn1nnnc1SCc1ccc(CSc2nnnn2C)cc1	0	0	7	1	-7	1	x
O=C(/C(=C/c1cccnc1)n1ccnc1)c1ccc(Cl)cc1Cl	5	-2	x	x	x	-2	x
Cc1sc(NC(=O)c2ccc(Br)s2)c(C(N)=O)c1C	5	1	-13	-1	-5	-4	x
CCCC(=O)N1CCN(c2ccc(NC(=O)c3cccs3)cc2Cl)CC1	-2	16*	-23	2	-1	-6	-1
CCOC(=O)c1ccc(NC(=S)Nc2cccc(N)n2)cc1	-1	18*	x	x	x	-1	1

Screening results from PubChem.
